Assay results collected from several papers.
Lines come from different studies, so protocols differ.
Observed: cell growth or viability

| Structure (SMILES) | cell line | technique | time | notes | IC50 [µM] |
| --- | --- | --- | --- | --- | --- |
| COc1cc(C(=O)c2nc(-c3cccc4occc34)c[nH]2)cc(OC)c1OC | PC-3 | MTS | 72 h |  | 0.0614 |
| CC(C)[C@H](NC(=O)[C@H](CCCCN)NC(=O)[C@H](Cc1c[nH]c2ccccc12)NC(=O)[C@H](Cc1c[nH]c2ccccc12)NC(=O)[C@H](CCCNC(=N)N)NC(=O)[C@H](Cc1c[nH]c2ccccc12)NC(=O)[C@H](Cc1c[nH]cn1)NC(=O)[C@@H](N)CCCNC(=N)N)C(=O)N[C@@H](Cc1c[nH]cn1)C(=O)N[C@@H](Cc1c[nH]c2ccccc12)C(=O)N[C@@H](CCCNC(=N)N)C(=O)N[C@@H](CCC(=O)O)C(=O)N[C@@H](Cc1c[nH]c2ccccc12)C(N)=O | A549 | MTT | 24 h |  | > 500 |
| CC[C@@]1(O)C(=O)OCc2c1cc1n(c2=O)Cc2cc3ccccc3nc2-1 | U-251 | SRB | 48 h |  | 0.064 |
| S=P1(c2ccccc2)CCCCC1 | PC-3 | MTT | 72 h |  | > 100 |
| N.N.[Cl][Pt][Cl] | NIH3T3 |  | 96 h |  | 6.78 |
| N.N.[Cl][Pt][Cl] | MEG-01 | ATP luminescence | 72 h |  | 5.17 |
| COc1cc(C(=O)c2nc(-c3ccc4[nH]ccc4c3)c[nH]2)cc(OC)c1OC | PC-3 | MTS | 72 h |  | 0.0277 |
| CC(C)[C@H](NC(=O)[C@H](CCCCN)NC(=O)[C@H](Cc1c[nH]c2ccccc12)NC(=O)[C@H](Cc1c[nH]c2ccccc12)NC(=O)[C@H](CCCNC(=N)N)NC(=O)[C@H](Cc1c[nH]c2ccccc12)NC(=O)[C@H](CCCNC(=N)N)NC(=O)[C@@H](N)CCCNC(=N)N)C(=O)N[C@@H](Cc1c[nH]cn1)C(=O)N[C@@H](Cc1c[nH]c2ccccc12)C(=O)N[C@@H](Cc1c[nH]cn1)C(=O)N[C@@H](CCC(=O)O)C(=O)N[C@@H](Cc1c[nH]c2ccccc12)C(N)=O | A549 | MTT | 24 h |  | > 500 |
| N.N.[Cl][Pt][Cl] | A549 | MTT | 48 h |  | 15.8 |
| CC[C@H](C)[C@H](NC(=O)[C@H](CCCNC(=N)N)NC(=O)CNC(=O)[C@H](CCCCN)NC(=O)[C@H](CCCNC(=N)N)NC(=O)[C@H](CCCNC(=N)N)NC(=O)[C@H](CC(C)C)NC(=O)[C@H](CCC(N)=O)NC(=O)CNC(=O)[C@H](CCCCN)NC(=O)[C@@H](N)CCSC)C(=O)N[C@@H](CCCNC(=N)N)C(N)=O | A549 | MTT | 24 h |  | > 500 |
| COc1cc(C(=O)c2nc(-c3cccc4ncccc34)c[nH]2)cc(OC)c1OC | PC-3 | MTS | 72 h |  | > 1 |
| CC[C@H](C)[C@H](NC(=O)[C@H](CCCNC(=N)N)NC(=O)[C@H](CCCNC(=N)N)NC(=O)[C@H](CCCCN)NC(=O)[C@H](CCCNC(=N)N)NC(=O)[C@H](CCCNC(=N)N)NC(=O)[C@H](CCCNC(=N)N)NC(=O)[C@H](CC(C)C)NC(=O)[C@H](CCCNC(=N)N)NC(=O)CNC(=O)[C@H](CCSC)NC(=O)[C@@H](N)CCSC)C(=O)N[C@@H](CCCCN)C(N)=O | A549 | MTT | 24 h |  | > 500 |
| CC(=N)S | NIH3T3 |  | 96 h | 3D culture | 332 |
